Activity calls are given as the source filed them.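 How the source made its calls, unless noted: active means fluorescence slope higher than the sample average by over 3 SD (cut at about -0.22 in these data, passing the limit was not always enough); inactive means the rest.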

What is called inhibition is the change of the read-out against control, counted positive when it falls.

Experiment [1] in a line: inhibitors of TNFa-induced NFkB p65 translocation, primary screen, imaging, HUVEC, MLSMR starter and 10KST1 sets (AID 438;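 active means inhibition above 20% together with a positive visual image hit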;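 further: compound added about 3h40 before a 20 min TNFalpha stimulation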;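 on inhibition: signal is the nuclear over cytoplasmic p65 intensity ratio per well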). As to conditions: HUVEC TNFa-induced p65 nuclear translocation; cell count: measured here: nuclei count (cytotoxicity indicator), at 2.08 µM; inhibition: at 2 µM, stronger effect = higher value, 0% TNFa-plus-vehicle, 100% no-TNFa wells.
A short description of experiment [2]: reduction of polyQ htt aggregates in cells – imaging, exon1htt(103Q)mCFP cells, high-content imaging, primary screen (AID 483;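 active means visual image review flags a hit and inhibition of aggregation exceeds 20%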;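 further: compound exposure lasted 3 days before fixation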;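 on nuclei count: percent of the per-plate median nuclei count of sample wells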). Particulars: exon1htt(103Q)mCFP cell line, aggregate imaging, at 2 µM; inhibition of aggregation: stronger effect = higher value; nuclei count: measured here: cell count, toxicity.
A short description of experiment [3]: endothelial E-selectin expression blockers – imaging, HUVEC, immunofluorescence, MLSMR starter and 10KST1 sets, primary screen (AID 487;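 active means visually confirmed hit in the image check and inhibition above 20%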;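 on inhibition: signal is fraction of cell area covered by stained E-selectin grains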;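 on nuclei count: 100% = median nuclei count of all wells on the same plate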). As to conditions: HUVEC TNFalpha-induced E-selectin immunofluorescence imaging, at 2 µM; inhibition: stronger effect = higher value; nuclei count: measured here: cell number, toxicity.
The target of experiment [4] is Voltage-gated potassium channel subunit beta-2 (Rattus norvegicus) (UniProt P62483). Kind of experiment: inhibitors of rat Kvbeta2 reductase activity – biochemical, NADPH fluorescence, primary screen (AID 622).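 Further: slope of raw intensity against log time taken from 70 to 1610 s.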 Particulars: recombinant KvBeta, 4-cyanobenzaldehyde reduction, at 10 µM, stronger effect = higher value.
Experiment [5] shares this target. In words: enhancers of rat Kvbeta2 NADPH turnover – biochemical, NADPH fluorescence, primary screen (AID 623;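 active means NADPH fluorescence slope more negative than the mean of all samples by about 3 SD, 99.7% confidence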;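 further: fluorescence intensity change per second fitted from 20 to 320 s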). Particulars: Recombinant KvBeta, NADPH fluorescence decrease slope, 10 min; at 10 µM; stronger effect = lower value.
Experiment [6] has as its target Muscarinic acetylcholine receptor M4 (Homo sapiens) (UniProt P08173). Kind of experiment: M4-linked GIRK flux change, two-sided – cell-based, HEK293 M4/GIRK, thallium flux, BTC-AM, M4 allosteric agonist project, primary screen (AID 625;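 active means fluorescence slope after compound addition differing from the mean of all tested samples at 99.7% confidence, mostly higher but some lower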;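 further: thallium influx through GIRK channels coupled to M4 in HEK293 cells with BTC-AM dye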). Particulars: at 10 µM, actives lie on both sides. Put shortly: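 assay system = HEK293 cells with M4 receptor and GIRK channels | medium = pH 7.3 thallium assay buffer | doses = 10 µM final, single point | timing = cells overnight at 37 °C, BTC-AM loading 1 h, reads 2 min total | signal = BTC-AM fluorescence, 1 Hz kinetic reads | read-out = post-addition slope, 15–24 s, of baseline-normalized fluorescence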

Experiment [7] can be described thus: blockers of RIG-like receptor reporter activation – cell-based, Sendai virus stimulus, luciferase, 10K MLSCN set, TLR/RLR signaling modifier project, primary screen (AID 602276;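 active means inhibition at or above 50% at 10 µM; inactive means inhibition below 50%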;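 further: firefly luciferase from ISG56 promoter only with Renilla not read in this screen; 0% = Sendai virus plus DMSO and 100% = medium plus DMSO without virus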). As to conditions: HEK293 RL24 IRF3 luciferase reporter, at 10 µM, stronger effect = higher value. (In general: A reporter such as luciferase makes a cellular process visible.)
Experiment [8] in a line: TLR3 IRF3 reporter activation blockers – cell-based, poly I:C stimulus, luciferase, 10K MLSCN set, primary screen (AID 602277;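 active means inhibition of the reporter signal at or above 50%; inactive means inhibition below 50%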). As to conditions: HEK293-TLR3 RL24 IRF3 luciferase reporter, at 10 µM, stronger effect = higher value.

Muscarinic acetylcholine receptor M4 (Homo sapiens), sequence (P08173 whole entry, looked up): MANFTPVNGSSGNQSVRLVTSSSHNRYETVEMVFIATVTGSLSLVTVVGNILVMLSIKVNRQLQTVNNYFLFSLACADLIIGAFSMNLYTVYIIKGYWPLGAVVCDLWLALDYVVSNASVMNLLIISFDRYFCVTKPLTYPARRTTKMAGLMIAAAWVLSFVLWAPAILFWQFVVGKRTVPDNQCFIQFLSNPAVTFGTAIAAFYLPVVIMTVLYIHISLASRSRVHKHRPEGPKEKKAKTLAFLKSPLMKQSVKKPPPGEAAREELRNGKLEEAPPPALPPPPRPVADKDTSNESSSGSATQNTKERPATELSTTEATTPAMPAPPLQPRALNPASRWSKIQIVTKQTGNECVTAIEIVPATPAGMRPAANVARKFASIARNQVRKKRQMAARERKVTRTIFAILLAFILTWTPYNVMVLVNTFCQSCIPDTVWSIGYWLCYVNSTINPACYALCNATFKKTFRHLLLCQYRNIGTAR
Voltage-gated potassium channel subunit beta-2 (Rattus norvegicus), sequence (P62483 whole entry, looked up): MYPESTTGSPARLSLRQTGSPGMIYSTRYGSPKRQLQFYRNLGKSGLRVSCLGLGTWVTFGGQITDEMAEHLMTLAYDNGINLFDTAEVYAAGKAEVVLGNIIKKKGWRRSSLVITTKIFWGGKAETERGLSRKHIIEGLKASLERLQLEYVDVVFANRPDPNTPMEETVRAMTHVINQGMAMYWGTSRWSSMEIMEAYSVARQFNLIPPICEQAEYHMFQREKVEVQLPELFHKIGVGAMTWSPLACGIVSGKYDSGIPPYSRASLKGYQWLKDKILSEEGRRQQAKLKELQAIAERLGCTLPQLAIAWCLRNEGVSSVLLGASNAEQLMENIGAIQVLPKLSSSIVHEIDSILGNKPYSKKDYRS

In the case of `O=C(CSc1ncccn1)c1ccccc1Br`, the cell count in experiment [1] amounted to 483. The inhibition in experiment [1] is 2.9% (inactive); in experiment [3], 1.5% (inactive); in experiment [7] it was -24.3% (inactive); in experiment [8], -65.9% (inactive). Besides, the inhibition of aggregation in experiment [2] is 0.9% (inactive). Also, the nuclei count in experiment [2] was determined as 114%; in experiment [3], 103%. Besides, the fluorescence slope in experiment [4] was -0.582 (inactive); in experiment [6] it was 0.00475 (inactive). In addition, the NADPH fluorescence slope in experiment [5] is -0.000119 (inactive).

As to `Cc1ccc2ncnc(NCCCN3CCOCC3)c2c1`, the cell count in experiment [1] was 339. For the same compound, the inhibition in experiment [1] is -0.6% (inactive); in experiment [3], -25.5% (inactive); in experiment [7], -18.7% (inactive); in experiment [8] it was -21.1% (inactive). The inhibition of aggregation in experiment [2] is 4.8% (inactive). In addition, the nuclei count in experiment [2] was 101%; in experiment [3], 115%. The fluorescence slope in experiment [4] is -0.484 (inactive); in experiment [6], 0.00376 (inactive). Moreover, in experiment [5], the NADPH fluorescence slope is -0.000336 (inactive).

Consider `CCOc1ccc2ccccc2c1/C=N/n1cncn1`, for which the cell count in experiment [1] was determined as 416. Moreover, the inhibition is 3.4% (inactive) in experiment [1], -92.4% (inactive) in experiment [3], 11.7% (inactive) in experiment [7] and -8.9% (inactive) in experiment [8]. For the same compound, the inhibition of aggregation in experiment [2] is 9.7% (inactive). The figures for the nuclei count in experiment [2] and in experiment [3] were 97.3% and 120%, respectively. For the same compound, the fluorescence slope is -0.605 (inactive) in experiment [4] and 0.0038 (inactive) in experiment [6]. Besides, in experiment [5], the NADPH fluorescence slope was -4.9e-05 (inactive).

As to `CN1CCc2nc(SCC(=O)Nc3ccc(F)cc3)c(C#N)cc2C1`, the cell count in experiment [1] turned out to be 646. Besides, the inhibition in experiment [1] was -14.8% (inactive); in experiment [3], -75.1% (inactive); in experiment [7] it was -24.5% (inactive); in experiment [8], -52.9% (inactive). Also, the inhibition of aggregation in experiment [2] is -16.9% (inactive). Further, the nuclei count in experiment [2] and in experiment [3] was 101% in each case. In addition, the fluorescence slope in experiment [4] is -0.456 (inactive); in experiment [6], 0.00558 (inactive). Moreover, the NADPH fluorescence slope in experiment [5] is 0.000133 (inactive).

As for `CN(C=O)CP(=O)(O)CCN1CCCC1=O`, in experiment [1], the cell count came to 447. The inhibition in experiment [1] is 7% (inactive); in experiment [3], 27% (inactive); in experiment [7], 14.6% (inactive); in experiment [8] it was 25.4% (inactive). Also, in experiment [2], the inhibition of aggregation is 19.4% (inactive). The nuclei count in experiment [2] worked out at 90.6%; in experiment [3], 106%. Besides, the fluorescence slope in experiment [4] is -0.589 (inactive); in experiment [6], 0.00412 (inactive). In addition, in experiment [5], the NADPH fluorescence slope is -5.8e-05 (inactive).

Turning to `CC(=O)Nc1ccc(S(=O)(=O)N2CCSC2c2ccccc2)cc1` (centres undefined), in experiment [1], the cell count turned out to be 241. Further, the inhibition was -12.1% (inactive) in experiment [1], -34.7% (inactive) in experiment [3], 18.3% (inactive) in experiment [7] and 22% (inactive) in experiment [8]. The inhibition of aggregation in experiment [2] was -8.7% (inactive). Further, the nuclei count was determined as 106% in experiment [2] and 76.2% in experiment [3]. For the same compound, the fluorescence slope in experiment [4] was -0.552 (inactive); in experiment [6], 0.00574 (inactive). Moreover, in experiment [5], the NADPH fluorescence slope was -3.6e-05 (inactive).

With `CCNS(=O)(=O)c1ccc(S(=O)(=O)N(Cc2ccccn2)C2CCCCC2)cc1`, in experiment [1], the cell count was determined as 579. Also, the inhibition in experiment [1] is 3.8% (inactive); in experiment [3], -3.6% (inactive); in experiment [7], 12.3% (inactive); in experiment [8] it was 40.2% (inactive). Besides, the inhibition of aggregation in experiment [2] was 6.6% (inactive). Further, the nuclei count in experiment [2] was 108%; in experiment [3] it was 100%. Also, the fluorescence slope was -0.348 (inactive) in experiment [4] and 0.00588 (inactive) in experiment [6]. In addition, in experiment [5], the NADPH fluorescence slope is -6.9e-05 (inactive).

For the compound `O=C(O)CCCCCNc1nc(=S)[nH]c2ccccc12`, the cell count in experiment [1] was 494. In addition, the inhibition in experiment [1] is -7.5% (inactive); in experiment [3], 9.6% (inactive); in experiment [7] it was 11.5% (inactive); in experiment [8] it was 19.2% (inactive). Moreover, the inhibition of aggregation in experiment [2] is 20% (inactive). Further, the values for the nuclei count in experiment [2] and in experiment [3] were 102% and 105%, respectively. Moreover, the figures for the fluorescence slope in experiment [4] and in experiment [6] were -0.384 (inactive) and 0.0068 (inactive), respectively. The NADPH fluorescence slope in experiment [5] is 2.9e-05 (inactive).

For `O=C(CSc1nnc2sc3ccccc3n12)c1ccco1`, the cell count in experiment [1] turned out to be 308. Further, the inhibition was 1.9% (inactive) in experiment [1], 19.6% (inactive) in experiment [3], -17.8% (inactive) in experiment [7] and -83.7% (inactive) in experiment [8]. Also, the inhibition of aggregation in experiment [2] was 23.4% (inactive). Moreover, the nuclei count was found to be 83.3% in experiment [2] and 91.6% in experiment [3]. In addition, the fluorescence slope in experiment [4] was -0.293 (inactive); in experiment [6], 0.00582 (inactive). Besides, in experiment [5], the NADPH fluorescence slope was -5e-05 (inactive).

For `CC(C)Oc1ccc(-c2nn(-c3ccccc3)cc2/C=c2\sc3ncnn3c2=O)cc1`, the cell count in experiment [1] amounted to 335. Moreover, the inhibition in experiment [1] was -4.6% (inactive); in experiment [3] it was -335% (inactive); in experiment [7], -16.4% (inactive); in experiment [8] it was -14.6% (inactive). The inhibition of aggregation in experiment [2] is 5.1% (inactive). The nuclei count stood at 88.3% in experiment [2] and 114% in experiment [3]. Also, the fluorescence slope in experiment [4] was -0.279 (inactive); in experiment [6], 0.00832 (inactive). For the same compound, in experiment [5], the NADPH fluorescence slope was 1e-05 (inactive).

Turning to `COc1cc(C2=NOC(C(=O)NCc3ccc(F)cc3)C2)cc(OC)c1OC` (centres undefined), in experiment [1], the cell count was 774. In addition, the inhibition was 13.6% (inactive) in experiment [1], -308% (inactive) in experiment [3], 36.9% (inactive) in experiment [7] and 85.8% (active) in experiment [8]. In addition, the inhibition of aggregation in experiment [2] was -195% (inactive). Further, the nuclei count in experiment [2] came to 2.2%; in experiment [3] it was 103%. Also, the fluorescence slope is -0.462 (inactive) in experiment [4] and 0.00672 (inactive) in experiment [6]. Also, in experiment [5], the NADPH fluorescence slope was 4.9e-05 (inactive).

For `COc1ccc(CC(=O)Nc2c3c(nn2-c2cccc(Cl)c2)CS(=O)(=O)C3)cc1`, the cell count in experiment [1] is 785. Further, the inhibition was -11.6% (inactive) in experiment [1], -28.2% (inactive) in experiment [3], 19.7% (inactive) in experiment [7] and 20.9% (inactive) in experiment [8]. The inhibition of aggregation in experiment [2] was -2.4% (inactive). Moreover, the nuclei count in experiment [2] worked out at 98.5%; in experiment [3] it was 107%. Further, the fluorescence slope in experiment [4] is -0.529 (inactive); in experiment [6], 0.00322 (inactive). In addition, the NADPH fluorescence slope in experiment [5] was 1.2e-05 (inactive).

For the compound `NC(=O)c1sc2nc(N3CCCCC3)c3c(c2c1N)CCCC3`, the cell count in experiment [1] was determined as 369. The inhibition in experiment [1] is 8.4% (inactive); in experiment [3], 26.5% (inactive); in experiment [7], 1.9% (inactive); in experiment [8] it was 10.7% (inactive). For the same compound, the inhibition of aggregation in experiment [2] is -12.2% (inactive). In addition, the nuclei count in experiment [2] was determined as 118%; in experiment [3], 111%. Besides, the figures for the fluorescence slope in experiment [4] and in experiment [6] were 1.5e-14 (active) and 0.00601 (inactive), respectively. In experiment [5], the NADPH fluorescence slope is 0 (inactive).

Consider `C[C@H](NC(=O)Nc1cccc(C(F)(F)F)c1)C(=O)O`, for which the cell count in experiment [1] came to 759. The inhibition is 0.4% (inactive) in experiment [1], -1.7% (inactive) in experiment [3], 27.2% (inactive) in experiment [7] and 22.6% (inactive) in experiment [8]. Besides, in experiment [2], the inhibition of aggregation is 14.4% (inactive). Besides, the nuclei count in experiment [2] is 98%; in experiment [3], 92.5%. The fluorescence slope in experiment [4] was -0.547 (inactive); in experiment [6], 0.00427 (inactive). Also, the NADPH fluorescence slope in experiment [5] is 1.5e-05 (inactive).

These data come from PubChem BioAssay.
